# ChEMBL document CHEMBL1157508, “Mollamides B and C, Cyclic hexapeptides from the indonesian tunicate Didemnum molle” (J Nat Prod, 2008)
# The source made the active and inactive calls. The rule behind the calls is not given here. Numbered stars: 1 amine (or outer) side, 2 acyl side, 3 side chain; on linkers, the order of the positions; unused ones are H or OH. Square brackets hold non-standard residues; d marks the D form. Peptide text beside a SMILES is read from it. * marks the point of attachment. X1 = CC(C)[C@H](N[*:1])C1=N[C@H](C(=O)[*:2])CS1; Allyl(1,1-Me2) = C=CC(C)(C)*
# What was measured:
# [1] = tested on: Mycobacterium intracellulare; test: Antimicrobial activity against Mycobacterium intracellular; format: functional, organism-based
# Candida albicans = test: Antimicrobial activity against Candida albicans; format: functional, organism-based
# Nakaseomyces glabratus = test: Antimicrobial activity against Candida glabrata; format: functional, organism-based
# Pichia kudriavzevii = test: Antimicrobial activity against Candida krusei; format: functional, organism-based
# Cryptococcus neoformans = test: Antimicrobial activity against Cryptococcus neoformans; format: functional, organism-based
# Microglia = test: Antiinflammatory activity against rat neonatal microglia; format: functional
# [2] = molecular target: T1, Prostaglandin G/H synthase 2 (Homo sapiens) (UniProt P35354); test: Inhibition of COX2 in cell based assay
# T1 sequence (whole entry): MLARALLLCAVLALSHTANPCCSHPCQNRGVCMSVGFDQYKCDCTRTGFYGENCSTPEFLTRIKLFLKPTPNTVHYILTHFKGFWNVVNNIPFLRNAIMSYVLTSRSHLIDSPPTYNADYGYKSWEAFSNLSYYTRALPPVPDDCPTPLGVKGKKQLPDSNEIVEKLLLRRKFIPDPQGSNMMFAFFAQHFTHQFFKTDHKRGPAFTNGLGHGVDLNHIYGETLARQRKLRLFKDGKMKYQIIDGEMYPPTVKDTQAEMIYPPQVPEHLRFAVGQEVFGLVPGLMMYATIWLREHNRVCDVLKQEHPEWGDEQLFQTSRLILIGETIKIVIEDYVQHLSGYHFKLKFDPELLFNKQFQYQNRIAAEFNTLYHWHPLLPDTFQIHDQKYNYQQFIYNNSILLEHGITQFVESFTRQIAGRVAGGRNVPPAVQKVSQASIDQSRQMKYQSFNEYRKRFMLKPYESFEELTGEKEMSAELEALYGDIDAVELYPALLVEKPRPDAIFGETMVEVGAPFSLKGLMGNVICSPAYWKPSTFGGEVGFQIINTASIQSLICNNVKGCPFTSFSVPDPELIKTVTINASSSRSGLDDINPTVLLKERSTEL
# Plasmodium falciparum [3] = test: Antimalarial activity against Plasmodium falciparum D6; format: functional, organism-based
# Plasmodium falciparum [4] = test: Antimalarial activity against Plasmodium falciparum W2; format: functional, organism-based
# Leishmania donovani = test: Antileishmanial activity against Leishmania donovani; format: functional, organism-based
# Staphylococcus aureus = test: Antimicrobial activity against methicillin-resistant Staphylococcus aureus; format: functional, organism-based
# [5] = tested on: Human immunodeficiency virus 1; test: Antiviral activity against HIV1 infected in human PBMC; format: functional, organism-based
# L1210 = test: Cytotoxicity against mouse L1210 cells assessed as zone differential value; format: functional
# Procedure, shortened: (§1)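 In vitro disk diffusion assay measuring differential cell killing across nine cell types: leukemias (murine L1210, human CCRF-CEM), solid tumors (murine colon 38, human HCT-116, H125, MCF-7, LNCaP), and murine and human normal hematopoietic progenitor cells (CFU-GM). The read-out is the zone differential between solid tumor, leukemia and normal cell colonies.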
# HCT-116 = test: Cytotoxicity against human HCT116 cells assessed as zone differential value; format: functional; procedure, shortened: as §1
# [6] = Cytotoxicity against human H125 cells assessed as zone differential value; format: functional; procedure, shortened: as §1
# [7] = Cytotoxicity against mouse Colon38 cells assessed as zone differential value; format: functional; procedure, shortened: as §1
SMILES,Activity [1],Activity (Candida albicans),Activity (Nakaseomyces glabratus),Activity (Pichia kudriavzevii),Activity (Cryptococcus neoformans),Activity (Microglia),Activity [2],IC50 (Plasmodium falciparum [3]),IC50 (Plasmodium falciparum [4]),IC50 (Leishmania donovani),IC90 (Leishmania donovani),Activity (Staphylococcus aureus),EC50 [5],Activity (L1210),Activity (HCT-116),Activity [6],Activity [7]
"C=CC(C)(C)O[C@H](C)[C@@H]1NC(=O)[C@@H]2CCCN2C(=O)[C@H](Cc2ccccc2)NC(=O)[C@H](C(C)C)NC(=O)[C@@H]2CSC(=N2)[C@H](C(C)C)NC1=O [MOLLAMIDE B] (cyclo(FPT(Allyl(1,1-Me2))[X1]V))",inactive,inactive,inactive,inactive,inactive,inactive,inactive,2 µg/mL,2.1 µg/mL,18 µg/mL,35 µg/mL,inactive,48.7 µM,–,–,–,–
C=CC(C)(C)OC[C@@H]1NC(=O)CNC(=O)[C@@H]2CCCN2C(=O)[C@H]([C@H](C)CC)NC(=O)c2csc(n2)[C@H](CC(C)C)NC1=O [MOLLAMIDE C],–,–,–,–,–,inactive,inactive,–,–,–,–,–,–,100,100,100,250
